According to ChEMBL document CHEMBL3286172, “Exploring the role of 2-chloro-6-fluoro substitution in 2-alkylthio-6-benzyl-5-alkylpyrimidin-4(3H)-ones: effects in HIV-1-infected cells and in HIV-1 reverse transcriptase enzymes” (J Med Chem, 2014):

Legend:
[1] = system: Human immunodeficiency virus 1; assay: Fold resistance, ratio of EC50 for HIV-1 harboring NNTRI-resistant reverse transcriptase K103N mutant infected in human MT4 cells to EC50 for wild type HIV-1 NL4-3 infected in human MT4 cells; assay type: functional
[2] = system: Human immunodeficiency virus 1; assay: Antiviral activity against HIV-1 harboring NNTRI-resistant reverse transcriptase K103N mutant infected in human MT4 cells assessed as inhibition of virus-induced cytopathic effect by MTT method; assay type: functional, organism-based; details: Human immunodeficiency virus 1, MT4
[3] = system: Human immunodeficiency virus 1; assay: Fold resistance, ratio of EC50 for HIV-1 harboring NNTRI-resistant reverse transcriptase Y181C mutant infected in human MT4 cells to EC50 for wild type HIV-1 NL4-3 infected in human MT4 cells; assay type: functional
In short: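 MT-4 cells infected with HIV-1 mutant (K103N or Y181C) or wild-type NL4-3, with drug present. […] Fold resistance is the mutant EC50 divided by the wild-type NL4-3 EC50. EC50 values are means of at least two experiments.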

[4] = Cytotoxicity against human MT4 cells assessed as induction of cell death by MTT method; assay type: cell-based
In short: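 Mock-infected MT-4 cells exposed to a range of drug concentrations. Viability read by MTT colorimetry at day 5. […] Top concentration was limited where compound precipitated in the culture medium. Means of at least two experiments.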

[5] = system: Human immunodeficiency virus 1; assay: Antiviral activity against wild type HIV-1 NL4-3 infected in human MT4 cells assessed as inhibition of virus-induced cytopathic effect by MTT method; assay type: functional, organism-based; details: Human immunodeficiency virus 1, NL4-3, MT4
In short: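 MT-4 lymphoid cells infected with wild-type HIV-1 NL4-3 while exposed to a range of drug concentrations. Viable cells counted by tetrazolium (MTT) colorimetry at day 5 post-infection. Means of at least two experiments.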

[6] = system: Human immunodeficiency virus 1; assay: Antiviral activity against HIV-1 harboring NNTRI-resistant reverse transcriptase Y188L mutant infected in human MT4 cells assessed as inhibition of virus-induced cytopathic effect by MTT method; assay type: functional, organism-based; details: Human immunodeficiency virus 1, MT4
In short: (§1)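 MT-4 lymphoid cells infected with HIV-1 carrying RT K103N, Y181C or Y188L, with a range of drug concentrations present. Viable cells counted by MTT colorimetric assay at day 5 post-infection. […] Highest concentration tested was limited by precipitation in culture medium. Means of at least two experiments.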

[7] = system: Human immunodeficiency virus 1; assay: Antiviral activity against HIV-1 harboring NNTRI-resistant reverse transcriptase Y181C mutant infected in human MT4 cells assessed as inhibition of virus-induced cytopathic effect by MTT method; assay type: functional, organism-based; details: Human immunodeficiency virus 1, MT4; in short: as §1
[8] = Selectivity index, ratio of CC50 for human MT4 cells to EC50 for wild type HIV-1 NL4-3 infected in human MT4 cells; assay type: toxicity, cell-based; details: read-out: Ratio CC50/EC50
In short: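 Ratio of CC50 to EC50, both from MTT readings in MT-4 cells at day 5. CC50 was taken in mock-infected cells and EC50 in cells infected with wild-type NL4-3. Values are means of at least two experiments.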

[9] = molecular target: Human immunodeficiency virus type 1 reverse transcriptase (Human immunodeficiency virus 1) (UniProt Q72547)
[10] = system: Human immunodeficiency virus type 1 reverse transcriptase (Human immunodeficiency virus 1), Q72547 [K103N]
[11] = system: Human immunodeficiency virus type 1 reverse transcriptase (Human immunodeficiency virus 1), Q72547 [L100I]

| SMILES | Ratio EC50 [1] | EC50 [2] [nM] | Ratio EC50 [3] | CC50 [4] [nM] | EC50 [5] [nM] | EC50 [6] [nM] | EC50 [7] [nM] | selectivity ratio [8] | pID50 [9] | ID50 [10] [nM] | ID50 [9] [nM] | ID50 [11] [nM] |
| --- | --- | --- | --- | --- | --- | --- | --- | --- | --- | --- | --- | --- |
| CC(C)Sc1nc(Cc2c(F)cccc2Cl)cc(=O)[nH]1 | 103 | 39200 | 47 | > 80000 | 380 | > 80000 | 17800 | > 210 |  |  |  |  |
| CCC(C)Sc1nc(Cc2c(F)cccc2Cl)cc(=O)[nH]1 (centres undefined) | 157 | 25200 | 52 | > 76000 | 160 | > 76000 | 8300 | > 475 |  |  |  |  |
| CCCCSc1nc(Cc2c(F)cccc2Cl)cc(=O)[nH]1 | 101 | 29200 | 58 | > 76000 | 290 | > 76000 | 16700 | > 262 |  |  |  |  |
| O=c1cc(Cc2c(F)cccc2Cl)nc(SC2CCCC2)[nH]1 | 281 | 42100 | 122 | > 74000 | 150 | > 74000 | 18300 | > 493 |  |  |  |  |
| Cc1c(Cc2c(F)cccc2Cl)nc(SC(C)C)[nH]c1=O | 88 | 10600 | 70 | > 76000 | 120 | > 76000 | 8400 | > 633 |  |  |  |  |
| CCCSc1nc(Cc2c(F)cccc2Cl)c(C)c(=O)[nH]1 | 107 | 9200 | 27 | > 76000 | 86 | > 76000 | 2300 | > 884 |  |  |  |  |
| CCC(C)Sc1nc(Cc2c(F)cccc2Cl)c(C)c(=O)[nH]1 (centres undefined) | 115 | 5400 | 111 | > 73000 | 47 | > 73000 | 5200 | > 1550 |  |  |  |  |
| CCCCSc1nc(Cc2c(F)cccc2Cl)c(C)c(=O)[nH]1 | 182 | 20000 | 21 | > 73000 | 110 | > 73000 | 2300 | > 664 |  |  |  |  |
| Cc1c(Cc2c(F)cccc2Cl)nc(SC2CCCC2)[nH]c1=O |  | > 71000 |  | > 71000 | 180 | > 71000 | > 71000 | > 394 |  |  |  |  |
| Cc1c([C@H](C)c2c(F)cccc2Cl)nc(SC(C)C)[nH]c1=O |  | 10 |  | > 23500 | 0.03 | 350 | 150 |  |  |  |  |  |
| Cc1c([C@@H](C)c2c(F)cccc2Cl)nc(SC(C)C)[nH]c1=O |  | > 36900 |  | > 36900 | 220 | > 36900 | > 36900 |  |  |  |  |  |
| Cc1c([C@@H](C)c2c(F)cccc2F)nc(SC2CCCC2)[nH]c1=O |  |  |  |  |  |  |  |  | 6 |  |  |  |
| Cc1c([C@H](C)c2c(F)cccc2F)nc(SC2CCCC2)[nH]c1=O |  |  |  |  |  |  |  |  | 8.1 |  |  |  |
| Cc1c(C(C)c2c(F)cccc2Cl)nc(SC(C)C)[nH]c1=O (racemic) |  | 140 |  | > 15000 | 0.04 | 3400 | 250 |  |  |  |  |  |
| CCC(C)Sc1nc(C(C)c2c(F)cccc2Cl)c(C)c(=O)[nH]1 (racemic) |  | 320 |  | > 1500 | 0.3 | > 1500 | 390 |  |  |  |  |  |
| CCc1c(C(C)c2c(F)cccc2Cl)nc(SC(C)C)[nH]c1=O (racemic) |  | > 3000 |  | > 3000 | 960 | > 3000 | > 3000 | > 3 |  | 2600 | 48 | 1100 |
| CCCSc1nc(C(C)c2c(F)cccc2Cl)c(CC)c(=O)[nH]1 (racemic) |  | > 3000 |  | > 3000 | 28 | > 3000 | > 3000 | > 107 |  | 2600 | 10 | 230 |

| SMILES | Ratio EC50 [1] | EC50 [2] [nM] | Ratio EC50 [3] | CC50 [4] [nM] | EC50 [5] [nM] | EC50 [6] [nM] | EC50 [7] [nM] | selectivity ratio [8] | pID50 [9] | ID50 [10] [nM] | ID50 [9] [nM] | ID50 [11] [nM] |
| --- | --- | --- | --- | --- | --- | --- | --- | --- | --- | --- | --- | --- |
| CCc1c(C(C)c2c(F)cccc2Cl)nc(SC(C)CC)[nH]c1=O (racemic) |  | > 3000 |  | > 3000 | 270 | > 3000 | > 3000 | > 11 |  | 2400 | 8 | 400 |
| CCCCSc1nc(C(C)c2c(F)cccc2Cl)c(CC)c(=O)[nH]1 (racemic) |  | > 3000 |  | > 3000 | 64 | > 3000 | > 3000 | > 47 |  | 2300 | 22 | 330 |
| CCc1c(C(C)c2c(F)cccc2Cl)nc(SC2CCCC2)[nH]c1=O (racemic) |  | > 3000 |  | > 3000 | > 3000 | > 3000 | > 3000 |  |  | 1800 | 24 | 530 |
| CCC(c1nc(SC(C)C)[nH]c(=O)c1C)c1c(F)cccc1Cl (racemic) |  | > 3000 |  | > 3000 | 84 | > 3000 | > 3000 | > 36 |  | 420 | 6 | 120 |
| CCC(C)Sc1nc(C(CC)c2c(F)cccc2Cl)c(C)c(=O)[nH]1 (racemic) |  | > 3000 |  | > 3000 | 54 | > 3000 | > 3000 | > 56 |  | 450 | 2 | 120 |
| CCCCSc1nc(C(CC)c2c(F)cccc2Cl)c(C)c(=O)[nH]1 (racemic) |  | > 3000 |  | > 3000 | 110 | > 3000 | > 3000 | > 27 |  | 1000 | 3 | 260 |
| CCC(c1nc(SC2CCCC2)[nH]c(=O)c1C)c1c(F)cccc1Cl (racemic) |  | > 3000 |  | > 3000 | 580 | > 3000 | > 3000 | > 5 |  | 340 | 4 | 68 |
| CCCSc1nc(C(C)c2c(F)cccc2F)c(C)c(=O)[nH]1 (racemic) |  | > 3000 |  | > 3000 | 28 | > 3000 | > 3000 | > 107 |  | 380 | 1 | 230 |
| CCc1c(C(C)c2c(F)cccc2F)nc(SC(C)C)[nH]c1=O (racemic) |  | > 3000 |  | > 3000 | 89 | > 3000 | > 3000 | > 34 |  | 830 | 12 | 27200 |
| CCCSc1nc(C(C)c2c(F)cccc2F)c(CC)c(=O)[nH]1 (racemic) |  | > 3000 |  | > 3000 | 240 | > 3000 | > 3000 | > 12 |  | 430 | 3 | 270 |
| CCc1c(C(C)c2c(F)cccc2F)nc(SC(C)CC)[nH]c1=O (racemic) |  | > 3000 |  | > 3000 | 140 | > 3000 | > 3000 | > 21 |  | 450 | 11 | 110 |
| CCCCSc1nc(C(CC)c2c(F)cccc2F)c(C)c(=O)[nH]1 (racemic) |  | > 3000 |  | > 3000 | 23 | > 3000 | > 3000 | > 130 |  | 280 | 3 | 230 |
| CCCCSc1nc(O)c(C)c(C(C)c2c(F)cccc2F)n1 (racemic) |  | > 3000 |  | > 3000 | 50 | > 3000 | > 3000 | > 60 |  | 450 | 3 | 230 |
| Cc1c(C(C)c2c(F)cccc2F)nc(SC(C)C)[nH]c1=O (racemic) |  |  |  | > 3000 |  |  |  | > 3000 |  |  |  |  |
| O=C1Nc2ccc(Cl)cc2[C@@](C#CC2CC2)(C(F)(F)F)O1 [EFAVIRENZ] |  |  |  | > 3000 |  | 1970 | 13 |  |  |  |  |  |
| Cc1ccnc2c1NC(=O)c1cccnc1N2C1CC1 [NEVIRAPINE] |  |  |  | > 7000 |  | > 7000 | > 7000 |  |  |  |  |  |
